# STAT3 blocker = STAT3 signaling inhibition. hit rate 0.89% among 190,000. U3A cells, IL-6 STAT3-luciferase reporter, luminescence; host cell line lacks STAT1. inhibition, % at 5.5 µM. AID 862;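 active means inhibition above the mean inhibition across all screened compounds plus 3 SD, cut at about 44% in these data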;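 further: 0% = DMSO only wells and 100% = 100 µM nifuroxazide control wells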
# STAT1 inh-1 = inhibitors of IFN-gamma induced STAT1 signaling; hit rate 0.35% among 200,000; inhibition, % at 5.5 µM; AID 920; NIH 3T3 STAT1-luciferase reporter, luminescence;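 active means inhibition above a set limit, the mean inhibition across all tested compounds plus 3 SD, cut at about 34% in these data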;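 further: 0% = IFN-gamma with DMSO and 100% = IFN-gamma with 300 µM nifuroxazide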
# STAT3 activator = STAT3 signaling activation; U3A cells, IL-6 STAT3-luciferase reporter, luminescence; 100% = signal with IL-6 EC80 alone; activation (% of control), % at 5.6 µM; hit rate 0.91% among 190,000;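 active means activation above the screen-wide mean of compound activation plus 3 SD, cut at about 130% in these data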;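 further: 0% = background luminescence of wells with medium and substrate only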
#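 Test system: human U3A cells carrying STAT3-luciferase construct; control set: IL-6-only wells as 100% reference; timing: compound pre-incubation 1 h before IL-6, then 6 h stimulation at 37 °C; also added: IL-6 stimulus at 33 ng/mL final; evaluation: % activation versus median of IL-6-stimulated wells; detection: reporter luminescence signal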
# STAT1 act = activators of IFN-gamma induced STAT1 signaling; NIH 3T3 STAT1-luciferase reporter, luminescence; 100% = IFN-gamma alone, no compound; activation (% of control), % at 5.5 µM; hit rate 2.6% among 200,000;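 active means activation above the screen-wide mean activation plus 3 SD, cut at about 130% in these data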;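 further: raw ratio to IFN-gamma control signal so 100% means no change and 0% no light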
# APP 5'UTR act = activates APP 5'UTR luciferase reporter. hit rate 1% among 190,000. activation, % at 2 µM. SH-SY5Y APP 5'UTR luciferase reporter, luminescence; zero percent = DMSO vehicle wells;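 active means activation above a set limit, based on mean plus 3 SD of controls, cut at about 140% in these data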
# NF-kB neuron act = NF-kB expression increase, human neuronal cells; NF-kB reporter expression; hits give high values; fold change at 12.5 µM; hit rate 1.6% among 190,000; in the data active means fold change above about 3.3
# STAT1 inh-2 = confirmation of STAT1 signaling inhibitors. hit rate 55% among 200. AID 1263. inhibition, % at 5.5 µM. shares compounds with STAT1 inh-1. NIH 3T3 STAT1-luciferase reporter, IFN-gamma, luminescence;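 active means triplicate mean inhibition exceeding the hit cutoff computed for the primary STAT1 screen, cut at about 35% in these data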;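 further: 0% = DMSO with IFN-gamma and 100% = 300 µM nifuroxazide with IFN-gamma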
# NFkB inh = NF-kappaB inhibition in STAT1 inhibitor counter-screen; inhibition, % at 5.7 µM; HEK293T NF-kB luciferase reporter, TNF-alpha induced, luminescence; hit rate 30% among 200; shares compounds with STAT1 inh-1;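 active means inhibition above the mean of solvent-only control wells plus 3 SD of those wells, cut at about 15% in these data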;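 further: 0% = DMSO with TNF-alpha and 100% = MG-132 control with TNF-alpha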
# STAT3 inh 2 = counter-screen for STAT1 inhibitors: STAT3 inhibition; shares compounds with STAT1 inh-1; U3A cells, IL-6 STAT3 luciferase reporter, luminescence; cells lacking STAT1; inhibition, % at 5.7 µM; hit rate 20% among 200; AID 1310;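 active means inhibition above the mean of solvent-only control wells plus 3 SD, set per campaign, cut at about 25% in these data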;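 further: 0% = IL-6 plus DMSO and 100% = IL-6 plus nifuroxazide control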
# An asterisk follows results filed as active; . = no result given. A selection: hits, their analogues and other compounds. The true share with any hit is near 4.9%.
SMILES,STAT3 blocker,STAT1 inh-1,STAT3 activator,STAT1 act,APP 5'UTR act,NF-kB neuron act,STAT1 inh-2,NFkB inh,STAT3 inh 2
O=C(COC(=O)CCSc1ccccc1Cl)NCc1ccco1,2,-8,102,106,4,0.98,.,.,.
Cc1ccc(C(=O)Nc2cccc(N(C)S(C)(=O)=O)c2)cc1S(=O)(=O)Nc1ccccc1,22,40*,86,65,6,0.68,34*,7,9
O=C(CCN1C(=O)C2C3CC(C(Br)C3Br)C2C1=O)OCC(=O)c1ccccc1 (stereo unspecified),-1,1,100,99,-4,1.2,.,.,.
CCOC(=O)N1CCN(C(=O)c2ccc(CSc3ccc(Cl)cc3)cc2)CC1,18,38*,88,65,17,0.75,39*,10,24
CC1CCCC(NC(=O)C2CCN(S(=O)(=O)N3CCCCCC3)CC2)C1C (stereo unspecified),-1,4,104,97,-2,1,.,.,.
CCOC(=O)N1CCN(C(=O)c2ccc3c(=O)n(-c4cc(OC)ccc4OC)c(=S)[nH]c3c2)CC1,7,48*,98,55,-19,0.87,19,-6,-3
Cc1ccccc1NC(=O)C(=Cc1ccc(C(=O)O)cc1)C(=O)Nc1ccccc1C,-13,41*,111,62,-9,0.69,46*,-1,-15
CS(=O)(=O)c1nc(-c2ccco2)cc(C(F)(F)F)n1,4,39*,103,64,0,1.1,40*,-15,-6
O=C(Nc1ccccn1)C1COc2ccccc2O1 (stereo unspecified),-2,0,103,101,35,.,.,.,.
Cc1scc(C(=O)N/N=C/c2ccco2)c1C,2,-19,98,118,72,2.2,.,.,.
COc1ccc(/C=N/Nc2ccc(C(=O)O)cc2)cc1Br,42,61*,66,42,133,2.7,-56,49*,-137
O=C(NCc1ccccc1)C1=C[C@@H](c2coc3ccccc3c2=O)C[C@@H](OCc2ccc(CO)cc2)O1,.,3,.,98,13,1.7,.,.,.
Oc1cccc(/C=N/Nc2cccc3cccnc23)c1,15,49*,89,53,227*,8.9*,32,-12,-61
O=C(CSCCO)Nc1ccc([N+](=O)[O-])cc1,-1,8,108,92,-6,1.2,.,.,.
COc1ccccc1-c1cc(C(F)(F)F)nc(S(=O)(=O)CCCC(=O)Nc2cccnc2Cl)n1,8,43*,96,59,-27,0.97,41*,-7,4
COc1ccc(-c2cc(C(F)(F)F)nc(S(=O)(=O)CCCC(=O)Nc3cc(C)on3)n2)cc1OC,8,51*,100,52,-1,0.97,46*,5,-63
COc1ccccc1CN=C1Nc2ccccc2CS1,26,-28,84,126,50,2.5,.,.,.
CS(=O)(=O)Nc1ccc(C2=NN(C(=O)c3ccco3)C(c3cccc(F)c3)C2)cc1 (stereo unspecified),20,56*,91,48,8,0.86,29,-10,13
CC(/C=C/c1ccccc1F)=N\NC(=O)C(C)C,-5,-10,107,109,17,1.8,.,.,.
COc1ccc(-n2cc(-c3ccccc3)c3c(N4CCOCC4)ncnc32)cc1,25,44*,81,58,-10,0.3,28,2,-60
COc1ccc(NC(=O)c2ccc(-c3ccccc3)cc2)cc1S(=O)(=O)N1CCOCC1,31,38*,75,65,3,0.99,47*,29*,15
COCCn1c(C)cc(C(=O)COc2ccc(C)nc2[N+](=O)[O-])c1C,32,36*,76,66,-2,0.46,-15,11,2
Cc1ccc(C(C(=O)NC2CCCC2)N(Cc2cccs2)C(=O)c2csnn2)o1 (stereo unspecified),8,2,97,98,17,1.1,.,.,.
Cc1onc(C(=O)N2C(C)CCCC2C)c1[N+](=O)[O-] (stereo unspecified),-6,-4,103,104,1,1.2,.,.,.
CN(Cc1nccn1C)C(=O)CC1C(=O)NCCN1CC(c1ccccc1)c1ccccc1 (stereo unspecified),8,-1,96,99,-10,1.1,.,.,.
SMILES,STAT3 blocker,STAT1 inh-1,STAT3 activator,STAT1 act,APP 5'UTR act,NF-kB neuron act,STAT1 inh-2,NFkB inh,STAT3 inh 2
COc1ccccc1C(=O)Nc1nnc(C)s1,3,-28,103,126,40,2.2,.,.,.
COc1cccc(NC2=Nc3cccc4cccc2c34)c1,6,-4,94,104,10,1.2,.,.,.
O=C(OCc1nnc(-c2ccccc2)o1)C1CC(=O)N(Cc2ccco2)C1 (stereo unspecified),8,5,98,97,-6,1.2,.,.,.
CCC(C(=O)Nc1nnc(-c2ccco2)s1)c1ccccc1 (stereo unspecified),10,-13,95,112,8,1.3,.,.,.
CCOC(=O)C(=CNc1cc(C)nn1-c1ccc(C)cc1)C(=O)OCC,16,69*,90,36,-22,0.7,60*,40*,15
Cc1c(Cl)cnc(NC(=O)COC(=O)c2cccc(S(=O)(=O)N3c4ccccc4CC3C)c2)c1Cl (stereo unspecified),-12,0,108,100,3,1.1,.,.,.
COc1ccc(-n2c(SCc3ccccn3)nc3c(c2=O)SCC3)cc1OC,5,40*,107,63,-14,0.86,30,-2,-24
CC(C)COc1ccc(C/C(N)=N/n2cnnc2)cc1,25,35*,80,67,18,0.87,32,11,39*
Clc1ccc(C[n+]2cc(-c3ccccc3)n3c2CCCCC3)c(Cl)c1,26,40*,79,63,8,1,28,-9,26*
CCOC(=O)/C(=C/C=C1\Sc2cc(C)c(C)cc2N1CC)C(C)=O,22,40*,85,62,26,0.57,40*,-1,27*
CCc1ccc(-n2cc(-c3ccc(F)cc3)[n+]3c2SCCC3)cc1,30,30,76,72,-4,0.59,.,.,.
Cc1ccc2c(c1)-c1[nH]c(=S)ncc1CS2,9,-1,103,100,15,1.4,.,.,.
COc1ccccc1-c1cc(C(F)(F)F)nc(S(C)(=O)=O)n1,10,40*,90,63,-4,0.87,44*,-8,-33
CCC(=O)NC(=S)Nc1ccc(-c2nc3ccc(C)cc3s2)cc1,-5,-25,106,122,132,1.4,.,.,.
CCc1ccc(OCC(=O)Nc2ccc(-c3nc4ccccc4o3)c(O)c2)cc1,24,-5,87,105,7,1.6,.,.,.
COc1ccccc1CNc1ncnc2cc(Cl)ccc12,-8,42*,113,60,-12,0.91,38*,11,-15

# Screening results (PubChem BioAssay)
